Source: article PMC8161485 (ACS Central Science, 2021)
Numbering of substitutions follows the chain as printed.

How the values were obtained:
[1] = biological target: T1, P450BM3 variant FL#62 (Priestia megaterium, UniProt P14779, A181T/A185V/A198V/A291V/A83V/E253G/F206C/F82S/F88A/H237Q/L354V/P143S/R256S/S227R/T176I/V79A); assay: Heme spin shift binding of MCL to P450 variant FL#62; design: species or system Bacillus megaterium
T1 sequence (P14779 1-1049 V79A/F82S/A83V/F88A/P143S/T176I/A181T/A185V/A198V/F206C/S227R/H237Q/E253G/R256S/A291V/L354V): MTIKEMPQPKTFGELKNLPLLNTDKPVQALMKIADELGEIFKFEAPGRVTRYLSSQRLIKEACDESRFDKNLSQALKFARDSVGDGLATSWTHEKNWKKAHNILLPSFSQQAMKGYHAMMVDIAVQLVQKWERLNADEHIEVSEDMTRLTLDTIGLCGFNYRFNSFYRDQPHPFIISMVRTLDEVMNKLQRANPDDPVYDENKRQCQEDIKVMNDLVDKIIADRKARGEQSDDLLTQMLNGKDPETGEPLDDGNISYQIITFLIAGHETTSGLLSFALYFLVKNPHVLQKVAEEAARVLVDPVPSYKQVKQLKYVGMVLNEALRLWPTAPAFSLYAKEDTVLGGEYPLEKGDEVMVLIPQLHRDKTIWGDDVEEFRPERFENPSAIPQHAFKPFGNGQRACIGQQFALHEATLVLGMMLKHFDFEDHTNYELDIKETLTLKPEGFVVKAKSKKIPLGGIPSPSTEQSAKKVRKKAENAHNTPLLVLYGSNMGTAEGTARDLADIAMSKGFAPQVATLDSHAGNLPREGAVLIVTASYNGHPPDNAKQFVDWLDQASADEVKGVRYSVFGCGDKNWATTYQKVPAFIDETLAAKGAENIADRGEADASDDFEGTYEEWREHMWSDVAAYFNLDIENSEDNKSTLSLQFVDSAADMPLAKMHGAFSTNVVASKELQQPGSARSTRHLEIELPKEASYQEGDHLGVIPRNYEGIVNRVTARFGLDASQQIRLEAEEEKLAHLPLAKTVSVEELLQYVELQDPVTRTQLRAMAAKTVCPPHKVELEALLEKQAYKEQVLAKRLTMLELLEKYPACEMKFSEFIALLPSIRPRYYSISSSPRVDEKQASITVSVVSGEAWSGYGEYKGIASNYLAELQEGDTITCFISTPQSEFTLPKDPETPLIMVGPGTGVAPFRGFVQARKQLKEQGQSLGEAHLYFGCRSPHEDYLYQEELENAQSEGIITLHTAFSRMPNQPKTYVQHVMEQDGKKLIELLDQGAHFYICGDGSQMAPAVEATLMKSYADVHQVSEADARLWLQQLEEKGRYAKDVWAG
Method in brief: (§1)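 Purified P450 (3 μM) in 50 mM potassium phosphate, pH 8.0, titrated with test compound (5–2000 μM) from a 50 mM ethanol stock. A difference spectrum (350–500 nm) was taken at each step. Absorbance change at 390/420 nm (high/low spin) was plotted against concentration, with KD from a nonlinear 1:1 binding fit. At least triplicate, room temperature.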

[2] = system: M9-ENL1 cells; assay: Cell viability of M9-ENL1 cells, Annexin V / 7-AAD flow cytometry; assay type: cell-based, human; details: 20 μM, 24 h
[3] = system: AML03 primary AML specimen; assay: Cell viability of primary AML specimen AML03; assay type: cell-based; details: Homo sapiens, read-out: AML03 LC50
Method in brief: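 Primary AML samples came from consenting donors. Live mononuclear cells were isolated on a Ficoll-Paque density gradient and cryopreserved, with 40–70% viability after thawing. Cells were kept at 37 °C, humidified, 5% CO2.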

[4] = biological target: T2, P450BM3 variant V-H10(A87I) (Priestia megaterium, UniProt P14779, A181T/A185V/A198V/A291V/E253G/F206C/F88I/H237Q/L354V/P143S/R256S/S227R/T176I/V79N); assay: Heme spin shift binding of MCL to P450 variant V-H10; design: species or system Bacillus megaterium
T2 sequence (P14779 1-1049 V79N/F88I/P143S/T176I/A181T/A185V/A198V/F206C/S227R/H237Q/E253G/R256S/A291V/L354V): T1 sequence (P14779 1-1049 V79A/F82S/A83V/F88A/P143S/T176I/A181T/A185V/A198V/F206C/S227R/H237Q/E253G/R256S/A291V/L354V) with A79N, S82F, V83A, A88I
Method in brief: as §1

[5] = system: primary AML specimens derived from patients with relapsed AML; assay: Activity against the four primary AML specimens; assay type: cell-based; details: Homo sapiens, read-out: LC50 across the four primary AML specimens

Compound: C=C1C(=O)O[C@H]2[C@H]1CCC(C)=C1CC[C@@](C)(O)[C@@H]12 [MCL, micheliolide]
- Kd [1]: 61 ± 3 µM
- reduction in cell viability [2]: 50%
- CC50 [3]: 15.7 µM
- Kd [4]: 1250 ± 54 µM
- CC50 [5]: 19 to 22 µM
